Each structure is given as a SMILES string. Active and inactive are the calls of the source. No cut-off for these calls is given here.

A word on the inhibition: it is the drop in the measured response relative to a control, in per cent.

The target of data set [1] is T1, Aurora kinase A (Homo sapiens) (UniProt O14965).
T1 sequence (whole entry): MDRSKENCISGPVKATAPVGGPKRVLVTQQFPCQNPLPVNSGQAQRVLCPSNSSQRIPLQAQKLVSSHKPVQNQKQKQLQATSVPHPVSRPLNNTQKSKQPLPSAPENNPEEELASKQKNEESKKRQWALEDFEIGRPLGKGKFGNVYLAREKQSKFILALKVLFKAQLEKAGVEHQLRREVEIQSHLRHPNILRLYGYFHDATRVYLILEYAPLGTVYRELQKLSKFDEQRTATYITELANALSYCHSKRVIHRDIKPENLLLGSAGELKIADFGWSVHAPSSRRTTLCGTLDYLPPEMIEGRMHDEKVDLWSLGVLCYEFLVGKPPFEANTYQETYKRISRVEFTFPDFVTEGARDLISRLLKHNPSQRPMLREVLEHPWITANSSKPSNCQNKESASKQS
Description: Binding affinity to AURKA in human NCI-H358 cells at 1 uM by mass spectrometry based pull down assay. It is filed as cell-based.

Data set [2] deals with Cysteine and glycine-rich protein 2 (Homo sapiens) (UniProt Q16527). The experiment in a line: Binding affinity to CSRP2 in human NCI-H23 cells at 1 uM by mass spectrometry based pull down assay. It is filed as cell-based.
In data set [3] the target is Monofunctional C1-tetrahydrofolate synthase, mitochondrial (Homo sapiens) (UniProt Q6UB35). Description: Binding affinity to MTHFD1L in human NCI-H23 cells at 1 uM by mass spectrometry based pull down assay. Format: cell-based.
In data set [4] the target is Thioredoxin-related transmembrane protein 1 (Homo sapiens) (UniProt Q9H3N1). The experiment in a line: Binding affinity to TMX1 in human NCI-H23 cells at 1 uM by mass spectrometry based pull down assay. Format: cell-based.
The target of data set [5] is Aldehyde dehydrogenase family 16 member A1 (Homo sapiens) (UniProt Q8IZ83). The experiment in a line: Binding affinity to ALDH16A1 in human NCI-H23 cells at 1 uM by mass spectrometry based pull down assay. It is filed as cell-based. The gist of the method: (§1)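 NCI-H23 or NCI-H358 cells were grown and lysed. Lysates were incubated overnight at 4 °C with 1 μM biotinylated covalent probe or DMSO, then pulled down on streptavidin beads. Proteins were run on polyacrylamide gels and stained with Coomassie. Bands were excised, digested and identified by mass spectrometry.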

Data set [6] concerns the target Delta-1-pyrroline-5-carboxylate synthase (Homo sapiens) (UniProt P54886). The experiment in a line: Binding affinity to ALDH18A1 in human NCI-H358 cells at 1 uM by mass spectrometry based pull down assay. It is filed as cell-based. The procedure, abridged: as §1
In data set [7] the target is Small ribosomal subunit protein uS7m (Homo sapiens) (UniProt Q9Y2R9). The experiment in a line: Binding affinity to MRPS7 in human NCI-H358 cells at 1 uM by mass spectrometry based pull down assay. It is filed as cell-based.
Data set [8] has as its target 14-3-3 protein gamma (Homo sapiens) (UniProt P61981). Description: Binding affinity to YWHAG in human NCI-H23 cells at 1 uM by mass spectrometry based pull down assay. It is filed as cell-based.
The target of data set [9] is Quinone oxidoreductase (Homo sapiens) (UniProt Q08257). Description: Binding affinity to CRYZ in human NCI-H358 cells at 1 uM by mass spectrometry based pull down assay. It is filed as cell-based.
Data set [10] addresses Tropomyosin alpha-3 chain (Homo sapiens) (UniProt P06753). The experiment in a line: Binding affinity to TPM3 in human NCI-H358 cells at 1 uM by mass spectrometry based pull down assay. It is filed as cell-based.
Data set [11] concerns the target 5'-nucleotidase domain-containing protein 1 (Homo sapiens) (UniProt Q5TFE4). Description: Binding affinity to NT5DC1 in human NCI-H23 cells at 1 uM by mass spectrometry based pull down assay. Format: cell-based.
Data set [12] addresses Filamin-B (Homo sapiens) (UniProt O75369). The experiment in a line: Binding affinity to FLNB in human NCI-H358 cells at 1 uM by mass spectrometry based pull down assay. Format: cell-based.
In data set [13] the target is 14-3-3 protein epsilon (Homo sapiens) (UniProt P62258). Description: Binding affinity to YWHAE in human NCI-H358 cells at 1 uM by mass spectrometry based pull down assay. It is filed as cell-based.
In data set [14] the test system is NCI-H23. The experiment in a line: Binding affinity to NDUFS7 in human NCI-H23 cells at 1 uM by mass spectrometry based pull down assay. It is filed as cell-based.
Data set [15] addresses Ribosomal protein S6 kinase alpha-3 (Homo sapiens) (UniProt P51812). Description: Inhibition of RSK2 domain2 in human SKCO1 cells at 1 uM after 4 hrs using biotin labeled DLKPSNILYVDESGNPESIR probe by mass-spectrometric analysis relative to control. It is filed as cell-based.
The target in data set [16] is T2, Dual specificity mitogen-activated protein kinase kinase 3 (Homo sapiens) (UniProt P46734).
T2 sequence (whole entry): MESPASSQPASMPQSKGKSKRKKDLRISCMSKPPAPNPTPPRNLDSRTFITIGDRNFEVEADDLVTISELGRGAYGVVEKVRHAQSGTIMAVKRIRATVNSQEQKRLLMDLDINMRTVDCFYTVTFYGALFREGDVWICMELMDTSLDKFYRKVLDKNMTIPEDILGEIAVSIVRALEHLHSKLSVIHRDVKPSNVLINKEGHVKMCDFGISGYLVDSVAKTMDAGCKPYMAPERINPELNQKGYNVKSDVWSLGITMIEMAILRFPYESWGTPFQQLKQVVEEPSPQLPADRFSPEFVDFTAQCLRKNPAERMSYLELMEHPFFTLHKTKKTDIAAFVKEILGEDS
The experiment in a line: Inhibition of full length human MEK3 (1 to 318 residues) expressed in mammalian expression system assessed as enzyme activity at 1 uM by KINOMEScan assay relative to control. The arrangement: scale not given: the % may be the effect or the level left. The procedure, abridged: (§2)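 In vitro ATP-site competition binding assay (KinomeScan) across a panel of 456 kinases. Compound was tested at 1 and 10 μM. The read-out is the binding inhibition score relative to control.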

Data set [17] concerns the target Activin receptor type-1 (Homo sapiens) (UniProt Q04771). The experiment in a line: Inhibition of human ACVR1 (188 to 509 residues) expressed in bacterial expression system assessed as enzyme activity at 1 uM by KINOMEScan assay relative to control. The arrangement: scale not given: the % may be the effect or the level left. The gist of the method:
as §2

The nature of data set [18]: Increase in secretion of basic-FGF in IL-1alpha activated RA patient-derived synovial fibroblasts at 0.6 to 3 uM preincubated for 3 hrs followed by IL-1alpha stimulation measured after 18 hrs by sandwich immunoassay. As to conditions: human. The gist of the method:
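Primary human RA synovial fibroblasts (donor RA2159) seeded at 1000 viable cells/well, grown ~24 h at 37 °C/5% CO2, then starved overnight in basal medium and for a further ~4 h in basal medium with 0.1% BSA. Inhibitor or DMSO given 3 h before stimulation. Supernatants from two adjacent wells pooled as one replicate, biological duplicate. Luminex multiplex panels (48 analytes), diluted 1:3. Mock-supernatant background and spiked-ligand cross-reactivity controls included.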

The target in data set [19] is Serine/threonine-protein kinase TAO2 (Homo sapiens) (UniProt Q9UL54). The experiment in a line: Inhibition of TAO2 in human SKCO1 cells at 1 uM after 4 hrs using biotin labeled DVKAGNILLSEPGLVK probe by mass-spectrometric analysis relative to control. It is filed as cell-based.
For data set [20], the target named is Mitogen-activated protein kinase kinase kinase 20 (Homo sapiens) (UniProt Q9NYL2). Description: Inhibition of human ZAK (1 to 331 residues) expressed in bacterial expression system assessed as enzyme activity at 10 uM by KINOMEScan assay relative to control. The arrangement: scale not given: the % may be the effect or the level left. The gist of the method:
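In vitro ATP-site competition binding assay across a panel of 456 kinases, with compound tested at 1 and 10 μM.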

Sequence of 14-3-3 protein epsilon (Homo sapiens) (P62258 whole entry): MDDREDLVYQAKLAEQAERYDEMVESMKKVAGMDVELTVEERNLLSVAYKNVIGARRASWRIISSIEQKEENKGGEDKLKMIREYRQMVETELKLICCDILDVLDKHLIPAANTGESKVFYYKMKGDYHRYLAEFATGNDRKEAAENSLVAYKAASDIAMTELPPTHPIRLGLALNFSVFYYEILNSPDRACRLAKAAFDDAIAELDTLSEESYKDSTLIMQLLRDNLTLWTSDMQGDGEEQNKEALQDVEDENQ
Sequence of Serine/threonine-protein kinase TAO2 (Homo sapiens) (Q9UL54 whole entry, the tested form may be a part): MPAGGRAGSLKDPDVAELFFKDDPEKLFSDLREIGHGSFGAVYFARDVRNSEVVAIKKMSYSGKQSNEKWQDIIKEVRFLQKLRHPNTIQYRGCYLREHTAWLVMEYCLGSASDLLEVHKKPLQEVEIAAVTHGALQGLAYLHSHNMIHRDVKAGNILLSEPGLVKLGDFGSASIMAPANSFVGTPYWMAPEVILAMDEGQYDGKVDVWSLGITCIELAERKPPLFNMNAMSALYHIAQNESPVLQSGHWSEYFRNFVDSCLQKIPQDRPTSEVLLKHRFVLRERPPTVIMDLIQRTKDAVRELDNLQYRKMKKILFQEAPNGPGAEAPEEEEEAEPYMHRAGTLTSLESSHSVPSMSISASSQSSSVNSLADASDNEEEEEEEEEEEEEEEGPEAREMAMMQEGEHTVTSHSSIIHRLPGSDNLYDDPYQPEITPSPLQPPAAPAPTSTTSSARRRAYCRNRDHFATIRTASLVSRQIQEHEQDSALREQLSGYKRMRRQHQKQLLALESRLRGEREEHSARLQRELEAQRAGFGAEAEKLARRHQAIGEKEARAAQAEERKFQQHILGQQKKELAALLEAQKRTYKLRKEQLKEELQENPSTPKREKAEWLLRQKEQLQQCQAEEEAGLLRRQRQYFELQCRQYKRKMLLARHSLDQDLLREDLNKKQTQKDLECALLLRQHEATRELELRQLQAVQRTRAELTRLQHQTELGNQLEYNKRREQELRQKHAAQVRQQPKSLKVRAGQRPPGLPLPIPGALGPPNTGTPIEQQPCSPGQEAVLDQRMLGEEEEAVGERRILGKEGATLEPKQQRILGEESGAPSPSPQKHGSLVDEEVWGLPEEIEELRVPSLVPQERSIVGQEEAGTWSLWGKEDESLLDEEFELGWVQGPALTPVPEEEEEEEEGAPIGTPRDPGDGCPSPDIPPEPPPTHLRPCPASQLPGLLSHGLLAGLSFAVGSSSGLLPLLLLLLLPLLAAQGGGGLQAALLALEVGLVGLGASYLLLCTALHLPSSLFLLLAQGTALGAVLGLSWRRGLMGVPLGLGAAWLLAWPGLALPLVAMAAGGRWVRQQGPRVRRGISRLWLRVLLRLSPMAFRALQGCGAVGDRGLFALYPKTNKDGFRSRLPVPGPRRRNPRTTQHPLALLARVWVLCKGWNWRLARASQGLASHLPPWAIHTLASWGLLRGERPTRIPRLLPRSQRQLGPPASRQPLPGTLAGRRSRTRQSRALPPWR
Sequence of Delta-1-pyrroline-5-carboxylate synthase (Homo sapiens) (P54886 whole entry): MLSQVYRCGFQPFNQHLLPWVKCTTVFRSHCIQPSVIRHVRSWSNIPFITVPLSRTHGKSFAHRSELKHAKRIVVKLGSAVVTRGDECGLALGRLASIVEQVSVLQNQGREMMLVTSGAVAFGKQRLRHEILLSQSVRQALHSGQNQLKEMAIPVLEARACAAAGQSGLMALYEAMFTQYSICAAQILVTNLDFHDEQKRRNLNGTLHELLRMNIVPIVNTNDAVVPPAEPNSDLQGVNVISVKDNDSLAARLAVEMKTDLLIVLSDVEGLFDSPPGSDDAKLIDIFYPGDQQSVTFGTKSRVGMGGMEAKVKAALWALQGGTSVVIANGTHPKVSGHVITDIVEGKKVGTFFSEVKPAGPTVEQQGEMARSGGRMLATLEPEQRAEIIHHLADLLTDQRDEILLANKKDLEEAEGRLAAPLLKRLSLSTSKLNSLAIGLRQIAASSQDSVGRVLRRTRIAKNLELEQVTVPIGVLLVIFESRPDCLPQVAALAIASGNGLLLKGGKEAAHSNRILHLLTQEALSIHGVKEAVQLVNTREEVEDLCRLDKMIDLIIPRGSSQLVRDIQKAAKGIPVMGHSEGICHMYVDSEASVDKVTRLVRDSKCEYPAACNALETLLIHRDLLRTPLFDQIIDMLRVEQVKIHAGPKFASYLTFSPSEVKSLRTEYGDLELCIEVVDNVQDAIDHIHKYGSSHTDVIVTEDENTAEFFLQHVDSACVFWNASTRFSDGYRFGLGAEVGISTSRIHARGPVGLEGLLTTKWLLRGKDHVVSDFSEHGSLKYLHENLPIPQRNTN
Sequence of Ribosomal protein S6 kinase alpha-3 (Homo sapiens) (P51812 whole entry, the tested form may be a part): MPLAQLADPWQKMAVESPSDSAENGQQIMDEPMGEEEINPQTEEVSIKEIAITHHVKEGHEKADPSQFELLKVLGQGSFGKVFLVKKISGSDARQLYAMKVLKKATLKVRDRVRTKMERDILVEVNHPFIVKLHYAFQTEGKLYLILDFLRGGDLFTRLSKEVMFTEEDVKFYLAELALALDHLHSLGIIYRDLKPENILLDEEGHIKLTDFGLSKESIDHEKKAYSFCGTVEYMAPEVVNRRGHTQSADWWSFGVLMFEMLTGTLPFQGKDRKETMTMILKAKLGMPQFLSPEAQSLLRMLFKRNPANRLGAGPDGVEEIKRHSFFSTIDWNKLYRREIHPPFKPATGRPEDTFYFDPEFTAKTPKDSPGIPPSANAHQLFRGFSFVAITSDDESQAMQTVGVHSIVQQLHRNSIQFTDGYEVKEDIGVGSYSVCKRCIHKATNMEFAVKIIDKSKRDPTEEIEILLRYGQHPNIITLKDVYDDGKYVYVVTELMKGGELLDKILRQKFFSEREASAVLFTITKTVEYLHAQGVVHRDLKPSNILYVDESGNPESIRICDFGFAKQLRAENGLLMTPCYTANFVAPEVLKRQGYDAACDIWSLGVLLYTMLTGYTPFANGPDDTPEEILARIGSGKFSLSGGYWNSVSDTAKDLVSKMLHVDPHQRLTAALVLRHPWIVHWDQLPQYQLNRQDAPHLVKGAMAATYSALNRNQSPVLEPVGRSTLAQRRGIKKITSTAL
Sequence of 14-3-3 protein gamma (Homo sapiens) (P61981 whole entry): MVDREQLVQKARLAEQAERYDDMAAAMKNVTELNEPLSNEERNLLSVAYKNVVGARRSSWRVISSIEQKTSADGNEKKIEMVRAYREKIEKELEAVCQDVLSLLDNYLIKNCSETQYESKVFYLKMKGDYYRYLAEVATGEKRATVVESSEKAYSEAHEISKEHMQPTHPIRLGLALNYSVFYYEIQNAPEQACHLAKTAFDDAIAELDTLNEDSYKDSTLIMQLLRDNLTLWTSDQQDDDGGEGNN
Sequence of Monofunctional C1-tetrahydrofolate synthase, mitochondrial (Homo sapiens) (Q6UB35 whole entry): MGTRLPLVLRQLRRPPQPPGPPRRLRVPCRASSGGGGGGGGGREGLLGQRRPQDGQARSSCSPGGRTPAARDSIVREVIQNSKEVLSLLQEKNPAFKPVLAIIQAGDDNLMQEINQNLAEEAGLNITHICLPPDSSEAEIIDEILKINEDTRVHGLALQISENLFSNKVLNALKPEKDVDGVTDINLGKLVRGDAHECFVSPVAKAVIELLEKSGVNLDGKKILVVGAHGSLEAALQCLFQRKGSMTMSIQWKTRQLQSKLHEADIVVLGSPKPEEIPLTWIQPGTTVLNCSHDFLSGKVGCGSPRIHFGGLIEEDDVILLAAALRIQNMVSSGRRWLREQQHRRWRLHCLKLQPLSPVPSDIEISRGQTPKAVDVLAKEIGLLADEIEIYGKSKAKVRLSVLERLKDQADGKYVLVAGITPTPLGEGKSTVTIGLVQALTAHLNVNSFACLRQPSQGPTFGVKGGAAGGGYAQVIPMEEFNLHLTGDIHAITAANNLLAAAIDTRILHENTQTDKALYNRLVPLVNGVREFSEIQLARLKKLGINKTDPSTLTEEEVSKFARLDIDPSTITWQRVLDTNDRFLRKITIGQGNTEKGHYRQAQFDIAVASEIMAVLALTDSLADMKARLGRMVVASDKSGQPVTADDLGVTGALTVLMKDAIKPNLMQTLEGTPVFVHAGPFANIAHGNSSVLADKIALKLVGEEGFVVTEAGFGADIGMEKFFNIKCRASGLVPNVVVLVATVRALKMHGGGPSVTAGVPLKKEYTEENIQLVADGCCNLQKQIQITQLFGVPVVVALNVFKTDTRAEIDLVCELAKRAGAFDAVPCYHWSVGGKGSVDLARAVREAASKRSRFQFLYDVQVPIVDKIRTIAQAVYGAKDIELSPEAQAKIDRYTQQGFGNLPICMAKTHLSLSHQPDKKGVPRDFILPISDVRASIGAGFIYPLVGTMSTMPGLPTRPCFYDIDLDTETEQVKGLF
Sequence of Aldehyde dehydrogenase family 16 member A1 (Homo sapiens) (Q8IZ83 whole entry): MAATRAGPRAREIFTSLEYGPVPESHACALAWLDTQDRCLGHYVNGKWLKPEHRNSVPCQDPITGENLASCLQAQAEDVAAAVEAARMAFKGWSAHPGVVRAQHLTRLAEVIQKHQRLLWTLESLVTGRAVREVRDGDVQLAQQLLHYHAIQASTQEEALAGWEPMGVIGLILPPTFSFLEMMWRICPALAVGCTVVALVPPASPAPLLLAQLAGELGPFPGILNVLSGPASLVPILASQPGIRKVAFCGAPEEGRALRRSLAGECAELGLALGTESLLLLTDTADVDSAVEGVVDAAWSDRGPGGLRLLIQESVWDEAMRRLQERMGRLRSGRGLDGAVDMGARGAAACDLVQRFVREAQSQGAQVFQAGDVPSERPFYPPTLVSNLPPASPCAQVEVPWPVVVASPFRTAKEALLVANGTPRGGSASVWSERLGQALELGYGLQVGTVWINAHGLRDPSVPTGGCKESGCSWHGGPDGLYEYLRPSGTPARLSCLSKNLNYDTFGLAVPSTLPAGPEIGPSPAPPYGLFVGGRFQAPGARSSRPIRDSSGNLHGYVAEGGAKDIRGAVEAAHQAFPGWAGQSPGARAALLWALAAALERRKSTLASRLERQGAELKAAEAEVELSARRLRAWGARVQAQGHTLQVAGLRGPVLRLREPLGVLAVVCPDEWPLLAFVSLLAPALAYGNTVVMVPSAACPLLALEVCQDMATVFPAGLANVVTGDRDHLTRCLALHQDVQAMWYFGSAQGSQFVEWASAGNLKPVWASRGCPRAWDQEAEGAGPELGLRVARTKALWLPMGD

On to `C=CC(=O)Nc1ccccc1Nc1nc(Nc2ccc(N3CCN(CCOCCOCCOCCNC(=O)CCCC[C@@H]4SC[C@@H]5NC(=O)N[C@@H]54)CC3)cc2)ncc1Cl`, for which the result in data set [1], in data set [2], in [3], in [4], in [5] and in data set [6] was Active. The outcome in data set [7], in [8], in [9], in [10], in data set [11] and in data set [12] was Active. In addition, the result in [13] and in [14] was Active.

Regarding `C=CC(=O)Nc1ccccc1Oc1nc(Nc2cnn(CCOC)c2)ncc1Cl`, the inhibition in data set [15] is -9.3%.

Take `COc1cc(O)c2c(c1)/C=C/C[C@H](O)[C@H](O)C(=O)/C=C\C[C@H](C)OC2=O`: the Activity in data set [16] was 22%; in [17], 21%; in data set [18] it was “Non-Toxic”; in data set [20], 2.2%. The inhibition in [19] is -2.5%.

The record behind these values is ChEMBL document CHEMBL4118021, “Studies of TAK1-centered polypharmacology with novel covalent TAK1 inhibitors” (Bioorg Med Chem, 2017).
